Experimental data: ChEMBL document CHEMBL1121617, “Antihypertensive ureidopiperidines” (1980)
Active and inactive are the calls of the source. The rule behind the calls is not given here.

Legend:
[1] = tested on: Rattus norvegicus; assay: The percent fall in systolic blood pressure at 1.5 / 4 hr after peroral administration of 40 mg/kg in conscious renal hypertensive rats (RHR).; assay type: functional, Artery; conditions: route oral
Outline: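 Conscious renal hypertensive rats, four per group, dosed orally. Starting systolic pressures were 160–200 mmHg. Percentage fall in systolic pressure was taken at 1.5 and/or 4 h after dosing. Falls under 10% were scored as ±.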

[2] = tested on: Rattus norvegicus; assay: The percent fall in systolic blood pressure at 1.5 / 4 hr after peroral administration of 50 mg/kg in DOCA/saline hypertensive rats at 6 hr; assay type: functional, Artery; conditions: route oral
[3] = tested on: Rattus norvegicus; assay: The percent fall in systolic blood pressure at 1.5 / 4 h after peroral administration of 50 mg/kg in DOCA/saline hypertensive rats at 2 hr; assay type: functional, Artery; conditions: route oral
[4] = tested on: Rattus norvegicus; assay: The percent fall in systolic blood pressure at 1.5 / 4 hr after peroral administration of 50 mg/kg in DOCA/saline hypertensive rats at 24 hr; Non significant; assay type: functional, organism-based; set-up: dose 50 mg/kg; conditions: Artery, at 50 mg/kg
[5] = tested on: Rattus norvegicus; assay: Starting systolic blood pressure at dose of 50 mg/kg in rat; assay type: functional, Artery
Outline: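 Mean systolic blood pressure before dosing for each group of four DOCA/saline hypertensive rats given 50 mg/kg orally. It indicates how far hypertension was established.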

[6] = tested on: Rattus norvegicus; assay: The percent fall in systolic blood pressure after peroral administration of 50 mg/kg in DOCA/saline hypertensive rats at 24 hr; conditions: route oral
[7] = tested on: Rattus norvegicus; assay: The percent fall in systolic blood pressure at 1.5 / 4 hr after peroral administration of 25 mg/kg in DOCA/saline hypertensive rats at 24 hr; Non significant, p>0.05; assay type: functional, organism-based; set-up: dose 25 mg/kg; conditions: Artery, at 25 mg/kg
[8] = tested on: Rattus norvegicus; assay: Starting systolic blood pressure at dose of 10 mg/kg; assay type: functional, Artery
Outline: (§1)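 DOCA/saline hypertensive rats, four per group, dosed orally at 50, 25 or 10 mg/kg. Mean starting systolic pressure was recorded for each group. Systolic pressure was then read 2, 6 and 24 h after dosing and reported as percentage fall from the starting value.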

[9] = tested on: Rattus norvegicus; assay: The percent fall in systolic blood pressure at 1.5 / 4 hr after peroral administration of 25 mg/kg in DOCA/saline hypertensive rats at 2 hr; assay type: functional, Artery; conditions: route oral; outline: as §1
[10] = tested on: Rattus norvegicus; assay: The percent fall in systolic blood pressure at 1.5 / 4 hr after peroral administration of 10 mg/kg in DOCA/saline hypertensive rats at 24 hr; Non significant, p>0.05; assay type: functional, organism-based; set-up: dose 10 mg/kg; conditions: Artery, at 10 mg/kg; outline: as §1
[11] = tested on: Rattus norvegicus; assay: The percent fall in systolic blood pressure at 1.5 / 4 hr after peroral administration of 25 mg/kg in DOCA/saline hypertensive rats at 6 hr; assay type: functional, Artery; conditions: route oral; outline: as §1
[12] = tested on: Rattus norvegicus; assay: The percent fall in systolic blood pressure at 1.5 / 4 hr after peroral administration of 10 mg/kg in DOCA/saline hypertensive rats at 2 hr; assay type: functional, Artery; conditions: route oral; outline: as §1
[13] = tested on: Rattus norvegicus; assay: Starting systolic blood pressure at dose of 25 mg/kg; assay type: functional, Artery; outline: as §1
[14] = tested on: Rattus norvegicus; assay: The percent fall in systolic blood pressure at 1.5 / 4 hr after peroral administration of 10 mg/kg in DOCA/saline hypertensive rats at 6 hr; assay type: functional, Artery; conditions: route oral; outline: as §1
[15] = tested on: Rattus norvegicus; assay: Percent fall in systolic blood pressure at 1.5 / 4 hr after peroral administration of 50 mg/kg in DOCA/saline hypertensive rats at 6 h; Non significant; assay type: functional, organism-based; set-up: dose 50 mg/kg; conditions: Artery, at 50 mg/kg
[16] = tested on: Rattus norvegicus; assay: The percent fall in systolic blood pressure at 1.5 / 4 hr after peroral administration of 10 mg/kg in DOCA/saline hypertensive rats at 6 h; Non significant, p>0.05; assay type: functional, organism-based; set-up: dose 10 mg/kg; conditions: Artery, at 10 mg/kg; outline: as §1
[17] = tested on: Rattus norvegicus; assay: The percent fall in systolic blood pressure at 1.5 / 4 hr after peroral administration of 50 mg/kg in DOCA/saline hypertensive rats at 24 hr; assay type: functional, Artery; conditions: route oral; outline: as §1
[18] = tested on: Rattus norvegicus; assay: The percent fall in systolic blood pressure at 1.5 / 4 hr after peroral administration of 25 mg/kg in DOCA/saline hypertensive rats at 24 hr; assay type: functional, Artery; conditions: route oral; outline: as §1
[19] = tested on: Rattus norvegicus; assay: The percent fall in systolic blood pressure at 1.5 / 4 h after peroral administration of 50 mg/kg in conscious DOCA/saline hypertensive rats at 24 hr; Non significant; assay type: functional, organism-based; set-up: dose 50 mg/kg; conditions: Artery, at 50 mg/kg; outline: as §1
[20] = tested on: Rattus norvegicus; assay: The percent fall in systolic blood pressure at 1.5 / 4 hr after peroral administration of 50 mg/kg in DOCA/saline hypertensive rats at 2 hr; Non significant; assay type: functional, organism-based; set-up: dose 50 mg/kg; conditions: Artery, at 50 mg/kg
[21] = tested on: Rattus norvegicus; assay: The percent fall in systolic blood pressure at 1.5 / 4 hr after peroral administration of 10 mg/kg in DOCA/saline hypertensive rats at 24 hr; Non significant; assay type: functional, organism-based; set-up: dose 10 mg/kg; conditions: Artery, at 10 mg/kg

Row | Structure (SMILES) | Activity [1] | Fall [2] | Fall [3] | Fall [4] | SP [5] | also measured
1 | Cc1cccc(NC(=O)NC2CCN(CCc3c[nH]c4ccccc34)CC2)c1 | 14 | – | – | – | – | –
2 | O=C(Nc1ccccc1C(F)(F)F)NC1CCN(CCCC(=O)c2ccccc2)CC1 | – | 20% | 20% | Not significant | 208 mmHg | –
3 | NC(=O)NC1CCN(CCc2c[nH]c3ccccc23)CC1 | 28 | – | – | – | – | –
4 | O=C(Nc1ccc(Cl)c(Cl)c1)NC1CCN(CCCC(=O)c2ccccc2)CC1 | – | 35% | 35% | – | 169 mmHg | Fall [6]: 18%
5 | O=C(Nc1ccccc1C(F)(F)F)NC1CCN(CCc2c[nH]c3ccccc23)CC1 | <10 | – | – | – | – | –
6 | O=C(NC(=O)C1CCCCC1)NC1CCN(CCc2c[nH]c3ccccc23)CC1 | – | 52% | 48% | Not significant | 173 mmHg | Fall [7]: Not significant; SP [8]: 170 mmHg; Fall [9]: 54%; Fall [10]: Non significant, p>0.05; Fall [11]: 54%; Fall [12]: 30%; SP [13]: 181 mmHg; Fall [14]: 27%
7 | COc1ccc(NC(=O)NC2CCN(CCCC(=O)c3ccccc3)CC2)cc1 | <10 | – | – | – | – | –
8 | S=C(Nc1ccccc1)NC1CCN(CCc2c[nH]c3ccccc23)CC1 | 21 | – | – | – | – | –
9 | O=C(NC(=O)c1ccccc1)NC1CCN(CCCC(=O)c2ccc(F)cc2)CC1 | – | 31% | 43% | Not significant | 184 mmHg | –
10 | O=C(NC(=O)c1ccccc1)NC1CCN(CCCC(=O)c2ccccc2)CC1 | – | – | 21% | Not significant | 169 mmHg | Fall [7]: Not significant; SP [8]: 173 mmHg; Fall [15]: Not significant; Fall [9]: 28%; Fall [10]: Not significant; Fall [11]: 26%; Fall [12]: 22%; Fall [16]: Not significant; SP [13]: 178 mmHg
11 | O=C(NC(=O)c1ccccc1)NC1CCN(CCc2c[nH]c3ccccc23)CC1 | 48 | 49% | 49% | – | 179 mmHg | Fall [17]: 38%; SP [8]: 178 mmHg; Fall [9]: 51%; Fall [10]: Not significant; Fall [11]: 48%; Fall [18]: 21%; Fall [12]: 36%; Fall [16]: Not significant; SP [13]: 171 mmHg
12 | COc1ccccc1OCC(O)CN1CCC(NC(=O)Nc2ccccc2)CC1 (configuration not stated) | – | – | 27% | – | 212 mmHg | Fall [6]: -27%; Fall [15]: Not significant
13 | O=C(CCCN1CCC(NC(=S)NC(=O)c2ccccc2)CC1)c1ccccc1 | – | 32% | 36% | Not significant | 186 mmHg | –
14 | O=C(Nc1cccc(C(F)(F)F)c1)NC1CCN(CCc2c[nH]c3ccccc23)CC1 | – | – | – | – | 208 mmHg | Fall [15]: Not significant; Fall [19]: Not significant; Fall [20]: Not significant
15 | O=C(Nc1ccccc1)NC1CCN(CCc2c[nH]c3ccccc23)CC1 | 29 | – | – | – | – | –
16 | O=C(NC1CCN(CCc2c[nH]c3ccccc23)CC1)c1ccccc1 [INDORAMIN] | 38 | 45% | 41% | – | 198 mmHg | Fall [17]: 38%; Fall [7]: inactive; SP [8]: 197 mmHg; Fall [9]: 25%; Fall [11]: 29%; Fall [21]: inactive; Fall [12]: 33%; SP [13]: 178 mmHg; Fall [14]: 31%
17 | CCCCNC(=O)NC1CCN(CCc2c[nH]c3ccccc23)CC1 | – | 29% | – | Not significant | 172 mmHg | Fall [20]: Not significant
18 | Cc1cccc(NC(=O)NC2CCN(CCCC(=O)c3ccccc3)CC2)c1 | 21 | – | – | – | – | –
19 | O=C(Nc1ccc(Cl)cc1)NC1CCN(CCCC(=O)c2ccccc2)CC1 | – | 25% | 30% | Not significant | 200 mmHg | –
20 | Cc1cccc(C)c1NC(=O)NC1CCN(CCCC(=O)c2ccccc2)CC1 | <10 | – | – | – | – | –
21 | O=C(NC(=O)c1cccs1)NC1CCN(CCc2c[nH]c3ccccc23)CC1 | – | 38% | 47% | – | 193 mmHg | Fall [17]: 38%; Fall [7]: Not significant; SP [8]: 169 mmHg; Fall [9]: 43%; Fall [10]: Not significant; Fall [11]: 46%; Fall [12]: 50%; SP [13]: 171 mmHg; Fall [14]: 46%
22 | CN(C(=O)Nc1ccccc1)C1CCN(CCc2c[nH]c3ccccc23)CC1 | – | – | – | – | 174 mmHg | Fall ([2]; 50 mg/kg): 52%; Fall [17]: 26%; SP [8]: 168 mmHg; Fall ([3]; 50 mg/kg): 54%; Fall [9]: 44%; Fall [11]: 38%; Fall [18]: 20%; SP [13]: 180 mmHg
23 | COc1ccc(NC(=O)NC2CCN(CCc3c[nH]c4ccccc34)CC2)cc1 | 27 | – | – | – | – | –
24 | O=C(Nc1ccc(Cl)cc1)NC1CCN(CCc2c[nH]c3ccccc23)CC1 | 21 | – | – | – | – | –
25 | O=C(Nc1ccc(Cl)c(Cl)c1)NC1CCN(CCc2c[nH]c3ccccc23)CC1 | 15 | – | – | – | – | –
26 | Cn1cc(CCN2CCC(NC(=O)NC(=O)c3ccccc3)CC2)c2ccccc21 | – | 28% | 26% | Not significant | 172 mmHg | –
27 | O=C(Nc1ccccc1)NC1CCN(CCCC(=O)c2ccccc2)CC1 | 39 | 24% | 31% | Not significant | 205 mmHg | –
28 | CN(/C(S)=N/c1ccccc1)C1CCN(CCc2c[nH]c3ccccc23)CC1 | – | – | – | Not significant | 172 mmHg | Fall [15]: Not significant; Fall [20]: Not significant
